Assay results reported in ChEMBL document CHEMBL1124727, “Neuronal mapping of the heart with 6-[18F]fluorometaraminol” (1990).

Key:
Canis familiaris [1] = assay: Tissue concentration of the compound in dog adrenal cortex after iv administration; format: functional, Canis lupus familiaris
Procedure, shortened: (§1)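 Mongrel dogs (two female, 15.0 and 18.6 kg, 0.45 mCi; two male, 2.0 mCi) given FMR as iv cephalic-vein bolus in 2.0 mL sterile 0.15 M acetate buffer, pH 4.5. Killed 1 h later by iv pentobarbital; tissues washed in saline, blotted, weighed, gamma counted 1 min. Expressed as % kg dose/g, N = 4 (muscle, pancreas, kidney N = 2).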

Canis familiaris [2] = assay: Tissue concentration in dog liver after iv administration; format: functional, Canis lupus familiaris; procedure, shortened: as §1
Canis familiaris [3] = assay: Tissue concentration in dog adrenal medulla after iv administration; format: functional, Canis lupus familiaris; procedure, shortened: as §1
Canis familiaris [4] = assay: Tissue concentration in dog left ventricle after iv administration; format: functional, Canis lupus familiaris, Heart left ventricle; procedure, shortened: as §1
Canis familiaris [5] = assay: Tissue concentration in dog right ventricle after iv administration; format: functional, Canis lupus familiaris, Heart right ventricle; procedure, shortened: as §1
Canis familiaris [6] = assay: Tissue concentration in dog pancreas after iv administration; format: functional, Canis lupus familiaris; procedure, shortened: as §1
Canis familiaris [7] = organism: Canis familiaris; assay: Normalized FMR Concentration in posterior wall of heart of phenol treated canine myocardium; format: functional, Canis lupus familiaris
Procedure, shortened: (§2)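 Mongrel dogs, LV anterior epicardium (LAD region) painted with 88% phenol in ethanol (v/v); 4–7 days later FMR iv, killed 1 h post by pentobarbital/KCl overdose. LV cut into ~1 cm transverse slices, then radial segments, gamma counted; % kg dose/g normalized to highest-activity segment (atria = 100%). Affected area = mean of three lowest contiguous segments in each of two midbasal slices; controls N = 3, treated N = 5.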

Canis familiaris [8] = assay: Tissue concentration in dog right atrium after iv administration; format: functional, Canis lupus familiaris, Cardiac atrium; procedure, shortened: as §1
Canis familiaris [9] = assay: Tissue concentration in dog left atrium after iv administration; format: functional, Canis lupus familiaris, Cardiac atrium; procedure, shortened: as §1
Canis familiaris [10] = assay: Tissue concentration in dog spleen after iv administration; format: functional, Canis lupus familiaris; procedure, shortened: as §1
Canis familiaris [11] = organism: Canis familiaris; assay: Normalized FMR Concentration in anterior wall of heart of phenol treated canine myocardium; format: functional, Canis lupus familiaris; procedure, shortened: as §2
Canis familiaris [12] = assay: Tissue concentration in dog blood after iv administration; format: functional, Canis lupus familiaris; procedure, shortened: as §1
Canis familiaris [13] = assay: Tissue concentration in dog lung after iv administration; format: functional, Canis lupus familiaris; procedure, shortened: as §1
Canis familiaris [14] = assay: Tissue concentration in dog kidney after iv administration; format: functional, Canis lupus familiaris; procedure, shortened: as §1
Canis familiaris [15] = assay: Tissue concentration in dog muscle after iv administration; format: functional, Canis lupus familiaris; procedure, shortened: as §1
Canis familiaris [16] = assay: Tissue concentration in dog thyroid after iv administration; format: functional, Canis lupus familiaris, Thyroid gland
Canis familiaris [17] = assay: Tissue concentration in dog left ventricle to blood ratio after iv administration; format: functional, Canis lupus familiaris; procedure, shortened: as §1
Canis familiaris [18] = assay: Tissue concentration in dog heart after iv administration; format: functional, Canis lupus familiaris
Canis familiaris [19] = organism: Canis familiaris; assay: Concentration of Endogenous NE and FMR from Midbasal Slices of Phenol-Treated Canine in posterior wall; format: functional, organism-based; conditions: Canis lupus familiaris
Procedure, shortened: (§3)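 Phenol-painted (88% phenol in ethanol, epicardial LV anterior wall near LAD) dogs, 4–7 days post surgery; sacrificed 1 h after iv FMR by pentobarbital/KCl overdose. Midbasal LV slices cut into radial segments, gamma counted; homogenized in cold 0.4 M perchloric acid, NE by HPLC-fluorescence. FMR normalized to highest-activity segment = 100%. Three lowest contiguous segments per slice averaged versus opposed segments; Student's t test.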

Canis familiaris [20] = organism: Canis familiaris; assay: Concentration of Endogenous NE and FMR from Midbasal Slices of Phenol-Treated Canine in anterior wall; format: functional, organism-based; conditions: Canis lupus familiaris; procedure, shortened: as §3
Rattus norvegicus [21] = assay: Neuronal selectivity expressed as Concentration in spleen after iv administration in rat, pretreated with 6-hydroxydopamine (control = 0.85+/-0.005); format: functional, organism-based; conditions: tested as the 3H-labelled form
Rattus norvegicus [22] = assay: Neuronal selectivity expressed as Concentration in left atrium after iv administration in rat, pretreated with 6-hydroxydopamine (control =4.75+/-0.28); conditions: Cardiac atrium, tested as the 3H-labelled form
Rattus norvegicus [23] = assay: Neuronal selectivity expressed as Concentration in right ventricle after iv administration in rat, pretreated with 6-hydroxydopamine (control = 4.86+/-0.24); conditions: Heart right ventricle, tested as the 3H-labelled form
Rattus norvegicus [24] = assay: Neuronal selectivity expressed as Concentration in left ventricle after iv administration in rat, pretreated with 6-hydroxydopamine (control = 4.10+/-0.23); conditions: Heart left ventricle, tested as the 3H-labelled form
Rattus norvegicus [25] = assay: Neuronal selectivity expressed as Concentration in rigt atrium after iv administration in rat, pretreated with 6-hydroxydopamine (control = 4.86+/-0.68); conditions: Cardiac atrium, tested as the 3H-labelled form
Rattus norvegicus [26] = assay: Neuronal selectivity expressed as Concentration in blood after iv administration in rat, pretreated with 6-hydroxydopamine (control = 0.065+/-0.005); format: functional, organism-based; conditions: tested as the 3H-labelled form

Row | SMILES | [3H] concentration (Canis familiaris [2]) | [3H] concentration (Canis familiaris [3]) | [3H] concentration (Canis familiaris [10]) | [3H] concentration (Canis familiaris [12]) | [3H] concentration (Canis familiaris [13]) | [3H] concentration (Canis familiaris [16]) | [3H] concentration (Canis familiaris [17]) | [3H] concentration (Canis familiaris [18]) | other results
1 | CC(N)C(O)c1cc(O)ccc1F (centres undefined) | 0.33 % kg dose g-1 | 9.89 % kg dose g-1 | 0.69 % kg dose g-1 | 0.04 % kg dose g-1 | 0.26 % kg dose g-1 | – | – | – | [3H] concentration (Canis familiaris [1]): 0.59 % kg dose g-1; [3H] concentration (Canis familiaris [4]): 1.24 % kg dose g-1; [3H] concentration (Canis familiaris [5]): 0.89 % kg dose g-1; [3H] concentration (Canis familiaris [6]): 0.6 % kg dose g-1; [3H] concentration (Canis familiaris [7]): 53.8 % kg dose g-1; [3H] concentration (Canis familiaris [8]): 1.44 % kg dose g-1; [3H] concentration (Canis familiaris [9]): 1.54 % kg dose g-1; [3H] concentration (Canis familiaris [11]): 14.5 % kg dose g-1; [3H] concentration (Canis familiaris [14]): 0.41 % kg dose g-1; [3H] concentration (Canis familiaris [15]): 0.07 % kg dose g-1
2 | CC(N)C(O)c1ccc(I)c(O)c1 (centres undefined) | 0.5 % kg dose g-1 | 0.45 % kg dose g-1 | 0.26 % kg dose g-1 | 0.04 % kg dose g-1 | 0.25 % kg dose g-1 | 0.2 % kg dose g-1 | 4 % kg dose g-1 | 0.17 % kg dose g-1 | –
3 | CC(N)C(O)c1cc(O)ccc1I (centres undefined) | 0.49 % kg dose g-1 | 0.2 % kg dose g-1 | 0.08 % kg dose g-1 | 0.05 % kg dose g-1 | 0.26 % kg dose g-1 | 0.06 % kg dose g-1 | 1 % kg dose g-1 | 0.05 % kg dose g-1 | –
4 | NC[C@H](O)c1ccc(O)c(O)c1 | – | – | – | – | – | – | – | – | Concentration (Canis familiaris [19]): 1460 ng/g; Concentration (Canis familiaris [20]): 303 ng/g; Concentration (Rattus norvegicus [21]): 0.25 % dose g-1; Concentration (Rattus norvegicus [22]): 0.39 % dose g-1; Concentration (Rattus norvegicus [23]): 0.41 % dose g-1; Concentration (Rattus norvegicus [24]): 0.6 % dose g-1; Concentration (Rattus norvegicus [25]): 0.29 % dose g-1; Concentration (Rattus norvegicus [26]): 0.052 % dose g-1
